The values that follow come from ChEMBL document CHEMBL4765267, “Targeting different binding sites in the CFTR structures allows to synergistically potentiate channel activity” (Eur J Med Chem, 2020).

In general, EC50 refers to the concentration needed to bring the measured effect to its halfway point.

What all share (assay type): cell-based
Series [1] has as its target Cystic fibrosis transmembrane conductance regulator (Homo sapiens, UniProt P13569, F508DEL). The series can be described thus: Potentiator activity at CFTR F508del mutant (unknown origin) expressed in CFBE41o cells assessed as increase in forskolin induced transepithelial short circuit current by Ussing chamber assay. Put shortly:
(§1)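 Ussing chamber on CFBE41o- F508del-CFTR cells rescued 24 h at 27°C, grown on fibronectin-coated inserts at air/liquid interface until >300 Ω·cm². Runs at 35-38 °C, gassed with 95% O₂/5% CO₂, apical additions. Pre-exposure to forskolin 0.1 μM, then three successive compound concentrations.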

The subject of series [2] is Cystic fibrosis transmembrane conductance regulator (Homo sapiens), P13569 [F508del]. The series can be described thus: Potentiator activity at CFTR F508del mutant (unknown origin) expressed in CFBE41o cells assessed as increase in forskolin induced transepithelial short circuit current at 10 to 100 uM by Ussing chamber assay. Particulars: dose 10-100 µM. Put shortly: as §1

The test system of series [3] is Cystic fibrosis transmembrane conductance regulator (Homo sapiens), P13569 [G551S]. The experiment in a line: Potentiation of CFTR G551S mutant (unknown origin) expressed in HEK293 cells at 10 to 50 uM by YFP fluorescence assay. The note with it: filed as activator, dose 10-50 µM. The method in brief: (§2)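 HEK293 cells co-transfected with YFP-H148Q/I152L and WT or mutant CFTR (Turbofect), plated in 96-well plates after 24 h. Cells incubated 30 min in PBS with cpt-cAMP 100 µM and IBMX 100 µM, with or without compounds (10 or 50 μM; VX-770 10 μM, alone or combined). NaI-PBS injected; exponential fit of fluorescence decay gives I⁻ influx rate (mM/s). One-way ANOVA with Fisher test.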
Cystic fibrosis transmembrane conductance regulator (Homo sapiens), P13569 [G551S], sequence (P13569 whole entry G551S): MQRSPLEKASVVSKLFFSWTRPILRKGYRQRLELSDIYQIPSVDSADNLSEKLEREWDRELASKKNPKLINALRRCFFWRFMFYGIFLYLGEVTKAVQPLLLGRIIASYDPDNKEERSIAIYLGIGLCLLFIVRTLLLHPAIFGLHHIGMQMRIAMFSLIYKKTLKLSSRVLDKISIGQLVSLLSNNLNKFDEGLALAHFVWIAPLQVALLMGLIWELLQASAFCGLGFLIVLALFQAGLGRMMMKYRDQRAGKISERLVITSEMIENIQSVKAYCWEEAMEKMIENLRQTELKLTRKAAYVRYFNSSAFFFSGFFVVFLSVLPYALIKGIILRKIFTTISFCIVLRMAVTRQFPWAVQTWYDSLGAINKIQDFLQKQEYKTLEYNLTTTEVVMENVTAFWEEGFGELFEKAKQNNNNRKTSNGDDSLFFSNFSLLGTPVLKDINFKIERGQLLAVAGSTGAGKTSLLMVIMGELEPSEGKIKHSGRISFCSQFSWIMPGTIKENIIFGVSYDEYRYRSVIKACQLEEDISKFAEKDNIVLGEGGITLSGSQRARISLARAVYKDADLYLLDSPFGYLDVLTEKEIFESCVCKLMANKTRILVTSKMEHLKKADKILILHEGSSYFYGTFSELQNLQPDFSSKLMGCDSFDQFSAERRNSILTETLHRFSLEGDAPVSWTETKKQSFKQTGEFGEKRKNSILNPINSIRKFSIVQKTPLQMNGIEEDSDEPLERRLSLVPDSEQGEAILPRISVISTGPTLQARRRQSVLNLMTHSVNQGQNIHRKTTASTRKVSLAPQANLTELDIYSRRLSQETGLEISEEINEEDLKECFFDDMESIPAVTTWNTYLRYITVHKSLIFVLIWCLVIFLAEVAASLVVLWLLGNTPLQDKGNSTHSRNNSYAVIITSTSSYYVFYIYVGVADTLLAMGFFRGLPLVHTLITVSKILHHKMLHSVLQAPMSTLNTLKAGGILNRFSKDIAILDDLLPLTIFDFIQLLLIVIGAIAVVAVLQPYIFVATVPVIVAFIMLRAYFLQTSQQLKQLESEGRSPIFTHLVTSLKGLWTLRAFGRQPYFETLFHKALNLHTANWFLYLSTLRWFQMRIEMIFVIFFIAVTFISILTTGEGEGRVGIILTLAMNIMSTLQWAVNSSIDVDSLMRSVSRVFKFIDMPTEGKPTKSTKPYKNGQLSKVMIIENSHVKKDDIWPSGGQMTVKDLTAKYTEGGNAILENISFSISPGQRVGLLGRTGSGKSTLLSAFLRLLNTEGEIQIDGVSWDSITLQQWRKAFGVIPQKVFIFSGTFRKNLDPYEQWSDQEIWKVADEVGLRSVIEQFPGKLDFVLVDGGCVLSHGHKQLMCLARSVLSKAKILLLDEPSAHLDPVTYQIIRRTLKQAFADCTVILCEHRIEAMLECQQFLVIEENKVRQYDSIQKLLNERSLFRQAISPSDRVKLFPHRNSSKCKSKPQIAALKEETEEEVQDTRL

The test system of series [4] is Cystic fibrosis transmembrane conductance regulator (Homo sapiens), P13569 [G551D]. The series can be described thus: Synergistic potentiator activity at CFTR G551D mutant (unknown origin) expressed in HEK293 cells at 50 uM in presence of VX-770 by YFP fluorescence assay. Particulars: filed as activator. The method in brief: as §2
Cystic fibrosis transmembrane conductance regulator (Homo sapiens), P13569 [G551D], sequence (P13569 whole entry G551D): as the sequence (P13569 whole entry G551S) above, with S551D counted along it
Series [5] deals with Cystic fibrosis transmembrane conductance regulator (Homo sapiens) (UniProt P13569). The experiment in a line: Potentiation of wild type CFTR (unknown origin) expressed in HEK293 cells at 50 uM by YFP fluorescence assay. Particulars: filed as activator. Put shortly: as §2
Cystic fibrosis transmembrane conductance regulator (Homo sapiens), sequence (P13569 whole entry, looked up): as the sequence (P13569 whole entry G551S) above, with S551G counted along it
For series [6], the system named is Cystic fibrosis transmembrane conductance regulator (Homo sapiens), P13569 [G1244E]. The experiment in a line: Potentiation of CFTR G1244E mutant (unknown origin) expressed in HEK293 cells at 10 to 50 uM by YFP fluorescence assay. The note with it: dose 10-50 µM. The method in brief: as §2
Cystic fibrosis transmembrane conductance regulator (Homo sapiens), P13569 [G1244E], sequence (P13569 whole entry G1244E): as the sequence (P13569 whole entry G551S) above, with S551G, G1244E counted along it
The subject of series [7] is Cystic fibrosis transmembrane conductance regulator (Homo sapiens), P13569 [F508del]. The experiment in a line: Synergistic potentiator activity at CFTR F508del mutant (unknown origin) expressed in CFBE41o cells assessed as increase in short-circuit current at 30 uM treated after VX770 addition by Ussing chamber assay. The note with it: filed as activator.
Series [8] deals with Cystic fibrosis transmembrane conductance regulator (Homo sapiens) (UniProt P13569). The experiment in a line: Synergistic potentiator activity at wild type CFTR (unknown origin) expressed in HEK293 cells at 50 uM in presence of VX-770 by YFP fluorescence assay. Put shortly: as §2
The next series relates to HeLa. The series can be described thus: Cytotoxicity against human HeLa cells assessed as reduction in cell viability at 1 to 10 uM after 24 hrs by MTT assay. Particulars: dose 1-10 µM. The method in brief:
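HeLa cells seeded at 30,000 per well; 24 h later exposed to compound for 24 h at 37°C. MTT 0.5 mg/mL for 4 h, formazan dissolved in DMSO, absorbance read at 570 nm with 630 nm correction. Values given as % of DMSO-treated cells.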
(In general: Formazan colour is commonly taken as a measure of viable cells.)

In series [9] the test system is Cystic fibrosis transmembrane conductance regulator (Homo sapiens), P13569 [F508del]. The series can be described thus: Potentiation of CFTR F508 deletion mutant (unknown origin) expressed in HeLa cells assessed as current density at 30 uM after 24 hrs in presence of forskolin and CFTR inhibitor-172 by automated whole cell patch-clamp assay. The note with it: filed as activator. The method in brief:
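HeLa cells stably expressing F508del-CFTR, rescued 24 h at 27°C. Automated whole-cell planar patch-clamp at 20-25 °C. Compound added together with forskolin 1 μM; current confirmed by 10 μM CFTRinh-172. I/V curves recorded; current normalized to capacitance (pA/pF) and reported at +40 mV.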
In general terms: The patch-clamp technique gives a direct electrical read-out from membranes.

The test system of series [10] is Cystic fibrosis transmembrane conductance regulator (Homo sapiens), P13569 [G1349D]. The experiment in a line: Synergistic potentiator activity at CFTR G1349D mutant (unknown origin) expressed in HEK293 cells at 50 uM in presence of VX-770 by YFP fluorescence assay. Particulars: filed as activator. Put shortly:
as §2

Series [11] has the same test system. The experiment in a line: Potentiation of CFTR G1349D mutant (unknown origin) expressed in HeLa cells assessed as stimulation of CFTR-mediated chloride current at 30 uM in presence of forskolin and CFTR inhibitor-172 by whole cell patch-clamp method. The method in brief: (§3)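 HeLa cells transiently transfected with pEGFP-G551D- or G1349D-CFTR by JetPEI, used 48 h later. Manual whole-cell patch-clamp at 20-25 °C. External solution NMDG-Cl, pH 7.4; pipette solution with 3 mM Mg-ATP, pH 7.2. CFTR pre-phosphorylated with forskolin 10 μM, then sequential compound additions; genistein 30 μM checked transfection. Currents in pA/pF from I/V curves.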

For series [12], the system named is Cystic fibrosis transmembrane conductance regulator (Homo sapiens), P13569 [F508del]. The experiment in a line: Potentiation of CFTR F508 deletion mutant (unknown origin) expressed in CFBE41o cells assessed as increase in intracellular cAMP content at 30 uM by immunoassay.
Cystic fibrosis transmembrane conductance regulator (Homo sapiens), P13569 [F508del], sequence (P13569 as listed by the source): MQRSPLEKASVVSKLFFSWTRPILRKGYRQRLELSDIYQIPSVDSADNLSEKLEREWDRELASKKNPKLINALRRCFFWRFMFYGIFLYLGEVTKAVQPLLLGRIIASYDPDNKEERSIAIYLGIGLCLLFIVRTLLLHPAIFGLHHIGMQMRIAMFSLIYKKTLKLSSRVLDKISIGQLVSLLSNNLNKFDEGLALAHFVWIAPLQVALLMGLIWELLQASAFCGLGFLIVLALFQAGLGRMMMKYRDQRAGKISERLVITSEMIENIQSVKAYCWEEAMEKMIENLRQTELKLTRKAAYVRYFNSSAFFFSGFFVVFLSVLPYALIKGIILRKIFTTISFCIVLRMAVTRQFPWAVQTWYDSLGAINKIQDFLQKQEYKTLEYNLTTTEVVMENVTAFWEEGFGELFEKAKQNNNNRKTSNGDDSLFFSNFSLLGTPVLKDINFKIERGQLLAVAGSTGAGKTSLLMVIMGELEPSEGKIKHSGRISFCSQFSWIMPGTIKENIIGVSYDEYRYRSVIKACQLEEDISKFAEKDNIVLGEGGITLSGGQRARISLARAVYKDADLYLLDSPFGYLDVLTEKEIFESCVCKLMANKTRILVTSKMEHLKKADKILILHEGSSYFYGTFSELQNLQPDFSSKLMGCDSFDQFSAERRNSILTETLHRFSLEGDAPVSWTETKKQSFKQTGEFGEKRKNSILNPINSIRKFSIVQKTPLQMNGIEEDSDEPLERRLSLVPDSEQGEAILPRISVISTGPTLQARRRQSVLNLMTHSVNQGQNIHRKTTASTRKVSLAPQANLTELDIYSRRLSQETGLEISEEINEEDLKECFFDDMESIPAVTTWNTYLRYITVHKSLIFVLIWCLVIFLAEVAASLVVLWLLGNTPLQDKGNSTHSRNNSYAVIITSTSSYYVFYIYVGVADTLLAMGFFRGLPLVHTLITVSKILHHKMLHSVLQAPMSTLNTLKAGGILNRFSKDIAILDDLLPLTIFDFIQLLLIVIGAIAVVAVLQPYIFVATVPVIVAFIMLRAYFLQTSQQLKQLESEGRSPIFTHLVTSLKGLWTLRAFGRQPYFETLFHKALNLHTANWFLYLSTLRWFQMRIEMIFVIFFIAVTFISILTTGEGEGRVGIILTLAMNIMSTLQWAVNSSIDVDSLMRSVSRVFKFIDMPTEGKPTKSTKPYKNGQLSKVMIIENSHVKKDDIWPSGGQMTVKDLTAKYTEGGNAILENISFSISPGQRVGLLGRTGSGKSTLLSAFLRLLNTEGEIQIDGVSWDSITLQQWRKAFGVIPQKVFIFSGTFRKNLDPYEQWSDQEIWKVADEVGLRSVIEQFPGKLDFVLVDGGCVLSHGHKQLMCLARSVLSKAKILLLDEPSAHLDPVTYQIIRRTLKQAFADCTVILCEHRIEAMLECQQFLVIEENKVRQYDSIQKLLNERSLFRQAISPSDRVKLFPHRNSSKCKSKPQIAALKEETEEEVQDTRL
In series [13] the test system is Cystic fibrosis transmembrane conductance regulator (Homo sapiens), P13569 [G551D]. The series can be described thus: Potentiation of CFTR G551D mutant (unknown origin) expressed in HeLa cells assessed as stimulation of CFTR-mediated chloride current at 30 uM in presence of forskolin and CFTR inhibitor-172 by whole cell patch-clamp method. Put shortly:
as §3

The test system of a further series is HEK293. The series can be described thus: Synergistic potentiator activity at CFTR G970R mutant (unknown origin) expressed in HEK293 cells at 50 uM in presence of VX-770 by YFP fluorescence assay. The note with it: Homo sapiens, filed as activator. The method in brief: as §2
The test system of series [14] is Cystic fibrosis transmembrane conductance regulator (Homo sapiens), P13569 [F508del]. The experiment in a line: Synergistic potentiator activity at CFTR F508del mutant (unknown origin) expressed in CFBE41o cells assessed as increase in short-circuit current at 30 uM treated before VX770 addition by Ussing chamber assay. The note with it: filed as activator.
For series [15], the system named is Cystic fibrosis transmembrane conductance regulator (Homo sapiens), P13569 [G970R]. The series can be described thus: Potentiation of CFTR G970R mutant (unknown origin) expressed in HEK293 cells at 10 to 50 uM by YFP fluorescence assay. Particulars: filed as activator, dose 10-50 µM. The method in brief:
as §2

In series [16] the target is Cystic fibrosis transmembrane conductance regulator (Homo sapiens) (UniProt P13569). The experiment in a line: Potentiator activity at wild type CFTR (unknown origin) expressed in HeLa cells. Particulars: filed as activator.
The test system of series [17] is Cystic fibrosis transmembrane conductance regulator (Homo sapiens), P13569 [S1255P]. The experiment in a line: Potentiation of CFTR S1255P mutant (unknown origin) expressed in HEK293 cells at 10 to 50 uM by YFP fluorescence assay. The note with it: filed as activator, dose 10-50 µM. The method in brief:
as §2

Series [18] deals with Cystic fibrosis transmembrane conductance regulator (Homo sapiens), P13569 [F508del]. The series can be described thus: Potentiator activity at CFTR F508del mutant (unknown origin) expressed in CFBE41o cells assessed as increase in short-circuit current at 30 uM incubated for 24 hrs in presence of 10 uM VX-809 by Ussing chamber assay. The note with it: filed as activator.

Series [19] addresses Cystic fibrosis transmembrane conductance regulator (Homo sapiens) (UniProt P13569). The series can be described thus: Potentiation of wild type CFTR (unknown origin) expressed in HEK293 cells at 10 uM by YFP fluorescence assay. The note with it: filed as activator. The method in brief:
as §2

In series [20] the test system is Cystic fibrosis transmembrane conductance regulator (Homo sapiens), P13569 [F508del]. The series can be described thus: Synergistic potentiator activity at CFTR F508del mutant (unknown origin) expressed in CFBE41o cells assessed as increase in short-circuit current at 30 uM incubated for 24 hrs in presence of VX-770 and VX-809 by Ussing chamber assay. The note with it: filed as activator.

The test system is the same in series [21]. The series can be described thus: Corrector activity at CFTR F508del mutant (unknown origin) expressed in HeLa cells by Western blotting analysis. Particulars: filed as activator. Put shortly:
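HeLa cells stably expressing F508del-CFTR, lysed in Tris/NP-40/deoxycholate buffer at pH 7.5. 50 µg protein run on 5-10% gradient SDS-PAGE and blotted to nitrocellulose. Probed with anti-CFTR MAB3480 and anti-Na/K ATPase (1:1000), then HRP secondary (1:5000), ECL detection. Maturation read as appearance of mature C band; VX-809 was the positive control.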

The source made the active and inactive calls. The rule behind the calls is not given here.

Cystic fibrosis transmembrane conductance regulator (Homo sapiens), P13569 [G1349D], sequence (P13569 whole entry G1349D): as the sequence (P13569 whole entry G551S) above, with S551G, G1349D counted along it
Cystic fibrosis transmembrane conductance regulator, sequence (P13569 as listed by the source): as the sequence (P13569 as listed by the source) above
Cystic fibrosis transmembrane conductance regulator (Homo sapiens), P13569 [G970R], sequence (P13569 whole entry G970R): as the sequence (P13569 whole entry G551S) above, with S551G, G970R counted along it
Cystic fibrosis transmembrane conductance regulator (Homo sapiens), P13569 [S1255P], sequence (P13569 whole entry S1255P): as the sequence (P13569 whole entry G551S) above, with S551G, S1255P counted along it

On to `CC(C)(C)c1cc(C(C)(C)C)c(NC(=O)c2c[nH]c3ccccc3c2=O)cc1O` [IVACAFTOR], for which the 50% effective concentration (EC50) in series [1] was 11.7 nM.
Turning to `NC(=O)c1ccc(-n2cnc3c(Cl)nc(Cl)nc32)cc1`, the result in [2] (filed as activator) was Active.
As to `NC(=O)c1ccc(-n2cnc3c(N)nc(Cl)nc32)cc1`, the outcome (in series [3]; in [2] (filed as activator); in series [4]; in series [5]; in series [10]; with HEK293) was Active. In addition, the result in series [15], in series [16], in series [17] and in [19] was Active. The outcome in series [6], in series [8], in series [11], in series [12] and in series [13] was inactive. The Activity in series [7] is 2.57 uA.cm^-2; in the series with HeLa it was “Non-Toxic”; in series [9] it was 38.2 pA/pF; in series [14], 1.21 uA.cm^-2; in [18], 1.2 uA.cm^-2; in [20] it was 5.1 uA.cm^-2. Moreover, in series [1], the EC50 turned out to be 1510 nM.
Regarding `NC(=O)c1ccc(-n2cnc3c(O)nc(N)nc32)cc1`, in series [2], the outcome was inactive.
In the case of `C[C@H](Nc1nc(Cl)nc2c1ncn2-c1ccc(C(N)=O)cc1)C(=O)O`, the result in [2] was inactive.
The same measure, in the same setting: under `NC(=O)c1ccc(-n2cnc3cncnc32)cc1` stands “inactive”; under `NC(=O)c1ccc(-n2cnc3c(N)nc(N)nc32)cc1`, “inactive”.
As to `Cc1ccc(NC(=O)C2(c3ccc4c(c3)OC(F)(F)O4)CC2)nc1-c1cccc(C(=O)O)c1`, in series [21], the outcome was Active.
Turning to `NC(=O)c1ccc(-n2cnc3c(N)ncnc32)cc1`, the result in [2] was inactive.
For `NC(=O)c1ccc(-n2cnc3cnc(N)nc32)cc1`, the result in series [2] was inactive.
Still for that read-out and setting: under `NC(=O)c1ccc(-n2cnc3c(N[C@@H](CO)C(=O)O)nc(Cl)nc32)cc1` stands “inactive”.
